These results are taken from ChEMBL document CHEMBL1781949, “Veraguamides A-G, cyclic hexadepsipeptides from a dolastatin 16-producing cyanobacterium Symploca cf. hydnoides from Guam” (J Nat Prod, 2011).

The IC50 is the midpoint of a concentration-inhibition curve. A higher IC50 goes with weaker potency.

Numbered stars: 1 amine (or outer) side, 2 acyl side, 3 side chain; on linkers, the order of the positions; unused ones are H or OH. Square brackets hold non-standard residues; d marks the D form. Peptide text beside a SMILES is read from it. X1 = CC(Cc1ccccc1)C(N[*:1])C(=O)[*:2]; X2 = CC(C)C(N[*:1])C(C)C(=O)[*:2]; dNMeV = CN[C@@H](C(=O)O)C(C)C; dHiv = CC(C)[C@@H](O)C(=O)O; Lac = C[C@H](O)C(=O)O

One experiment has as its system HT-29. The experiment in a line: Cytotoxicity against human HT-29 cells after 48 hrs by MTT assay. The format is functional, cell-based. The following applies: HT-29, 48 h. An outline of the steps: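 HT29 colorectal adenocarcinoma cells grown in DMEM with 10% FBS at 37 °C and 5% CO2. Cells seeded at 12,500 per well and treated with a range of concentrations 24 h after seeding. Paclitaxel positive control and DMSO solvent control. 48 h exposure, then MTT read-out. IC50 fitted from duplicate experiments.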

For a further experiment, the system named is HeLa. As to the kind of experiment: Cytotoxicity against human HeLa cells after 48 hrs by MTT assay. Format: functional, cell-based. An outline of the steps: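 HeLa cervical carcinoma cells grown in DMEM with 10% FBS at 37 °C and 5% CO2. Cells seeded at 3,000 per well and dosed at varying concentrations 24 h later. Paclitaxel positive control and DMSO solvent control. Incubated 48 h more before MTT measurement of viability. IC50 fitted from duplicate experiments.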
For orientation: Tetrazolium dyes change colour on reduction, which living cells bring about.

With `CC(C)C1NC(=O)[C@@H]2CCCN2C(=O)C(C(C)Cc2ccccc2)NC(=O)[C@@H]2CCCN2C(=O)[C@@H](C(C)C)N(C)C(=O)[C@@H](C(C)C)OC(=O)[C@@H]2CCCN2C(=O)[C@H](C)OC(=O)C1C` (stereo partly specified) [DOLASTATIN 16] (cyclo([Lac]P[dHiv][dNMeV]P[X1]P[X2])), the IC50 in the experiment on HT-29 was 78 µM; in the experiment on HeLa it was 58 µM.

Regarding `CC(=O)O[C@H]1C(=O)[C@@]2(C)[C@H]([C@H](OC(=O)c3ccccc3)[C@]3(O)C[C@H](OC(=O)[C@H](O)[C@@H](NC(=O)c4ccccc4)c4ccccc4)C(C)=C1C3(C)C)[C@]1(OC(C)=O)CO[C@@H]1C[C@@H]2O` [PACLITAXEL], the figures for the 50% inhibitory concentration (IC50) in the experiment with HT-29 and with HeLa were 0.003 µM and 0.0026 µM, respectively. For the compound `C#CCCC[C@H]1OC(=O)[C@H](C(C)C)N(C)C(=O)[C@@H]2CCCN2C(=O)[C@H]([C@@H](C)CC)OC(=O)[C@H](C(C)C)N(C)C(=O)[C@H](C(C)C)NC(=O)[C@H]1C` [VERAGUAMIDE C], in the experiment with HeLa, the IC50 is 6.1 µM.

In turn, `C#CCCC[C@H]1OC(=O)[C@H](C(C)C)N(C)C(=O)[C@@H]2CCCN2C(=O)[C@H](Cc2ccccc2)OC(=O)[C@H](C(C)C)N(C)C(=O)[C@H](C(C)C)NC(=O)[C@H]1C` [VERAGUAMIDE F] displayed an IC50 in the experiment with HeLa of 49 µM.
